Assays:
Assay type in all cases: functional, cell-based
KB = assay: Cytotoxicity against human KB cells by MTT assay
Outline: (§1)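 Cells grown in RPMI-1640 with 10% fetal calf serum plus penicillin and streptomycin, 37 °C, 5% CO₂. Compounds in DMSO, final ≤2% (v/v), tested in 96-well cultures with MTT staining. IC₅₀ = concentration cutting optical density 50% versus untreated cells; three replicate wells per point; mean of three independent determinations.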

CWR22R = assay: Cytotoxicity against human 22Rv1 cells by MTT assay; outline: as §1
U-251 = assay: Cytotoxicity against human U251 cells by MTT assay; outline: as §1
[1] = Cytotoxicity against human Blu-87 cells by MTT assay; outline: as §1
769-P = assay: Cytotoxicity against human 769-P cells by MTT assay; outline: as §1
SCaBER = assay: Cytotoxicity against human SCaBER cells by MTT assay; outline: as §1
HT-29 = assay: Cytotoxicity against human HT-29 cells by MTT assay; outline: as §1
786-0 = assay: Cytotoxicity against human 786-0 cells by MTT assay; outline: as §1
A-375 = assay: Cytotoxicity against human A375 cells by MTT assay; outline: as §1
A549 = assay: Cytotoxicity against human A549 cells by MTT assay; outline: as §1
OS-RC-2 = assay: Cytotoxicity against human OS-RC2 cells by MTT assay; outline: as §1
MCF7 = assay: Cytotoxicity against human MCF7 cells by MTT assay; outline: as §1
HepG2 = assay: Cytotoxicity against human HepG2 cells by MTT assay; outline: as §1
Bel-7402 = assay: Cytotoxicity against human Bel7402 cells by MTT assay; outline: as §1
BGC-823 = assay: Cytotoxicity against human BGC823 cells by MTT assay; outline: as §1
HeLa = assay: Cytotoxicity against human HeLa cells by MTT assay; outline: as §1

Compound	IC50 (KB) [µM]	IC50 (CWR22R) [µM]	IC50 (U-251) [µM]	IC50 [1] [µM]	IC50 (769-P) [µM]	IC50 (SCaBER) [µM]	IC50 (HT-29) [µM]	IC50 (786-0) [µM]	IC50 (A-375) [µM]	IC50 (A549) [µM]	IC50 (OS-RC-2) [µM]	IC50 (MCF7) [µM]	IC50 (HepG2) [µM]	IC50 (Bel-7402) [µM]	IC50 (BGC-823) [µM]	IC50 (HeLa) [µM]
CCCCOc1ccc2c3cc[n+](Cc4ccccc4)c(C)c3n(CC(C)C)c2c1	6	< 1.6	1.8	8.9	2.3	9.7	4	2.4	2.1	2.2	5.8					
CCCCCCCCOc1ccc2c3cc[n+](Cc4ccccc4)c(C)c3n(CCCc3ccccc3)c2c1	< 1.5	< 1.5	2.9	1.9	1.8	6.1	3.4	< 1.5	< 1.5	1.6	1.7					
CCOc1ccc2c3cc[n+](Cc4ccccc4)c(C)c3n(CC)c2c1	4.6		15.2	23.4	6.4	19.8	10.2	9.6	6.8	11.2	7.8					
CCn1c2cc(OCc3ccccc3)ccc2c2ccnc(C)c21												> 100	15.5	> 100	17.2	> 100
CCCCCCCCCCOc1ccc2c3ccnc(C)c3n(CCCC)c2c1													> 100			> 100
Cc1nccc2c3ccc(OCc4c(F)c(F)c(F)c(F)c4F)cc3n(CCCc3ccccc3)c12													> 100			
CCCCCCCCOc1ccc2c3ccnc(C)c3n(CCCc3ccccc3)c2c1													> 100			> 100
CCCCn1c2cc(OCC(C)C)ccc2c2ccnc(C)c21	19.4		32.3	17.4	4	15.9	20.1	14.4	18.4	30	30.5	21.6	15.3	25.6	23.4	40.7
CCCCn1c2cc(OC(CC)CC)ccc2c2ccnc(C)c21	19.8		25.1	16	22.2	43.8	25.1	13.4	18.8	21	26.9	5.4	15.6	21.5	16.7	28.2
CCCCn1c2cc(OCC(O)C(F)(F)F)ccc2c2ccnc(C)c21 (stereo not given)												33.1	> 100	62	96.4	> 100
CCCCCCCCOc1ccc2c3ccnc(C)c3n(CCCC)c2c1												13.6	13.6	> 100	15.4	> 100
CCCCn1c2cc(OCc3ccccc3)ccc2c2ccnc(C)c21	45			32.7	17.1	39.7	26.8	10.1	28.6	18.1		16.9	17.8	> 100	17.2	47
CCCCn1c2cc(OCc3c(F)c(F)c(F)c(F)c3F)ccc2c2ccnc(C)c21												> 100	13.6	> 100	18.3	> 100
CCCCn1c2cc(OCCCc3ccccc3)ccc2c2ccnc(C)c21	41.6	40.5	29.9	26.9	21.3	20.3	51.2	12.9	21.5	28.1		16	15.6	> 100	13.8	24.7
Cc1nccc2c3ccc(OCC(C)C)cc3n(CC(C)C)c12	27.5		49.6	32.3	30.8	28.8	35.3	18.1	22.2	32.4	30.5	29.4	36.8	42.6	26.6	32.3
CCCCCCCCCCOc1ccc2c3ccnc(C)c3n(CC(C)C)c2c1												> 100	> 100	> 100	74.1	2

Compound	IC50 (KB) [µM]	IC50 (CWR22R) [µM]	IC50 (U-251) [µM]	IC50 [1] [µM]	IC50 (769-P) [µM]	IC50 (SCaBER) [µM]	IC50 (HT-29) [µM]	IC50 (786-0) [µM]	IC50 (A-375) [µM]	IC50 (A549) [µM]	IC50 (OS-RC-2) [µM]	IC50 (MCF7) [µM]	IC50 (HepG2) [µM]	IC50 (Bel-7402) [µM]	IC50 (BGC-823) [µM]	IC50 (HeLa) [µM]
Cc1nccc2c3ccc(OCCCc4ccccc4)cc3n(CC(C)C)c12												19.5	27.7	> 100	18.5	27.6
CCCCOc1ccc2c3ccnc(C)c3n(CCCc3ccccc3)c2c1												68.9	12.4	34.8	14	88.7
Cc1nccc2c3ccc(OCC(C)C)cc3n(CCCc3ccccc3)c12												> 100	12.9	39.3	23	> 100
CC(C)=CCOc1ccc2c3ccnc(C)c3n(CCCc3ccccc3)c2c1												> 100	21.1	24.7	32.3	> 100
Cc1nccc2c3ccc(OCCCc4ccccc4)cc3n(CCCc3ccccc3)c12												> 100	16.7	> 100	19.8	> 100
CCCCOc1ccc2c3cc[n+](Cc4ccccc4)c(C)c3n(CC)c2c1	< 1.7		14.2	22.9	4.6	21.8	6.4	7.8	6.9	13	8.8	5.9	10	2.9	10.9	2.4
CCn1c2cc(OCc3ccccc3)ccc2c2cc[n+](Cc3ccccc3)c(C)c21	8.7		16.2	22.1	8.9	46.3	10.9	15.4	12.3	19.6	15.9	67.6	49.9	3.6	66.1	56.3
CCCCn1c2cc(OCC(C)C)ccc2c2cc[n+](Cc3ccccc3)c(C)c21	2	6.7	12.1	12.3	4.6	18.2	3.1	2.5	4.2	3.8	3.2	10.4	4.2	2.7	4.6	3.9
CCCCn1c2cc(OCc3ccccc3)ccc2c2cc[n+](Cc3ccccc3)c(C)c21	4	2.1	5.5	4.6	20	8.5	3.7	< 1.5	4	4.4	3.6	15.7	2.7	3.6	21.4	2.2
CCCCCCCCCCOc1ccc2c3cc[n+](Cc4ccccc4)c(C)c3n(CC(C)C)c2c1	< 1.5	< 1.5	1.5	3.2	< 1.5	7.8	1.7	1.9	< 1.5	< 1.5	4	1.8	2.4	5.8	2	1.6
Cc1c2c(cc[n+]1Cc1ccccc1)c1ccc(OCCCc3ccccc3)cc1n2CC(C)C	< 1.5	2.8	2.5	3.8	3.7	3.6	4.9	2.3	< 1.5	< 1.5	3.5	9.2	4	1.3	2.5	1.4
CCCCOc1ccc2c3cc[n+](Cc4ccccc4)c(C)c3n(CCCc3ccccc3)c2c1	< 1.5	3.4	3.7	4.4	2.9	4.7	3.4	2.6	1.5	< 1.5	6.8	3.8	4.1	2.5	4.1	3.9
CCn1c2cc(OC(C)C)ccc2c2ccnc(C)c21												> 100	52.6	43.6	59.7	27.6
CCCCOc1ccc2c3ccnc(C)c3n(CC)c2c1												18.5	16.3	52.9	15.6	29.2
CCCCCCCCCCOc1ccc2c3ccnc(C)c3n(CC)c2c1												45.9	14.1	> 100	15.2	> 100
CCn1c2cc(OCc3c(F)c(F)c(F)c(F)c3F)ccc2c2ccnc(C)c21												> 100	> 100	> 100	> 100	> 100

Source: ChEMBL document CHEMBL2311271 (Eur J Med Chem, 2013)
